Key:
[1] = Inhibition of Phosphoinositide specific phospholipase C (PI-PLC) from Bacillus cereus on the internal face of the cell membrane.
Outline: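 Single-phase aqueous assay: recombinant B. cereus PI-PLC, final 5 nM, with 0.25 mM NPIP in 100 mM HEPES, 1 mM EDTA, pH 7, 0.008% PEG-8000, 25 °C. Inhibitor kept at least tenfold below cmc and added before substrate and enzyme. Initial rates at 399 nm over 4 min. IC50 is the mean of two experiments. Ki came from varying NPIP 0.1-0.5 mM at two inhibitor levels, fitted to competitive inhibition.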

[2] = test system: Bacillus cereus; assay: Compound was tested for the inhibition of Phosphoinositide specific phospholipase C (PI-PLC) in the presence of buffer at concentration of 40.0 mM; parameters: scale not given: the % may be the effect or the level left
Outline: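 Recombinant B. cereus PI-PLC, final 5 nM, with 0.25 mM NPIP (D-enantiomer) in 100 mM HEPES, 1 mM EDTA, pH 7, no PEG-600, 25 °C. Inhibitor added a few minutes before substrate and enzyme. Activity normalized to uninhibited control; mean of at least two separate experiments.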

[3] = test system: Bacillus cereus; assay: Compound was tested for the inhibition of Phosphatidylinositol-Specific Phospholipase C (PI-PLC) in the presence of PEG-600 at concentration of 40.0 mM; parameters: scale not given: the % may be the effect or the level left
Outline: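 Recombinant B. cereus PI-PLC (E. coli periplasmic prep), final 5 nM, with 0.25 mM NPIP (D-enantiomer) in 90% crystallization precipitant solution (33% PEG-600, 0.16 M trisodium citrate-HCl pH 7.35, 46 mM HEPES pH 7), 25 °C. Inhibitor preincubated a few minutes before substrate and enzyme. p-Nitrophenolate followed at 399 nm for 4 min; activity normalized to uninhibited control.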

For O[C@@H]1[C@H](O)[C@@H](O)[C@@H](O)[C@@]2(CO2)[C@@H]1O, which IC50 [1] is on record?
The IC50 was over 50000 µM.

For O=P(O)(O)OC1C(O)C(O)C(O)C(O)C1O (stereo in doubt; form 2), which IC50 [1] is on record?
The IC50 was 56 µM.

What does the source list for O[C@H]1[C@H](O)[C@@H](O)[C@H](O)[C@@H](O)[C@H]1O [INOSITOL]?
Activity [2]: 18%; Activity ([3]; 40.0 mM): 22%; IC50 [1]: 10000 µM

With CCCCCCOCC(CCP(=O)(O)O)OCCCCCC (stereo not drawn) as the molecule, how does the IC50 [1] read?
The IC50 was 60 µM.

Which IC50 [1] does the source give for O=P(O)(O)OC1C(O)C(O)C(O)C(O)C1O (stereo in doubt; form 1) [listing 1 of 2 here] here?
Its IC50 is 43 µM.

For CCCCCCCCOCC(COP(=O)(O)OC)OCCCCCCCC (stereo not drawn), which Activity [2] is on record?
Its Activity is 14%.

What about the Activity ([3]; 0.17 mM, in the assay text read “0.17 mM” for “40.0 mM”) of the same molecule?
Its Activity is 102%.

And the IC50 [1]?
Its IC50 is 12 µM.

For CCCCCCOCC(CC(F)(F)P(=O)(O)O)OCCCCCC (stereo not drawn), which IC50 [1] is on record?
Its IC50 is 45 µM.

For O=C1C(O)C(O)C(O)C(O)C1O (stereo in doubt), which IC50 [1] is on record?
Its IC50 is 133 µM.

For CCCCCCOCC(CCP(=O)(O)OC1C(O)C(O)C(O)C(O)C1O)OCCCCCC (stereo not drawn), which Activity [2] is on record?
Its Activity is 25%.

And the Activity ([3]; 0.25 mM, in the assay text read “0.25 mM” for “40.0 mM”)?
The Activity was 100%.

And the IC50 [1]?
Its IC50 is 18 µM.

For CCCCCC(=O)OCC(COP(=O)(O)O)OC(=O)CCCCC (stereo not drawn), which IC50 [1] is on record?
The IC50 was 187 µM.

With CCCCCCOCC(COP(=O)(O)O)OCCCCCC (stereo not drawn) as the molecule, how does the IC50 [1] read?
The IC50 was 55 µM.

For CCCCCC(=O)OCC(COP(=O)(O)OC)OC(=O)CCCCC (stereo not drawn), which IC50 [1] is on record?
Its IC50 is 118 µM.

With O[C@H]1[C@H](O)[C@@H](O)[C@H](O)[C@@H](O)[C@@H]1O [SCYLLITOL] as the molecule, how does the IC50 [1] read?
The IC50 was 410000 µM.

Which Activity [2] does the source give for O=P(O)(O)OC1C(O)C(O)C(O)C(O)C1O (stereo in doubt; form 1) [listing 2 of 2 here] here?
Its Activity is 69%.

And the Activity ([3]; 16.0 mM, in the assay text read “16.0 mM” for “40.0 mM”)?
Its Activity is 56%.

For CCCCCCOCC(CC(F)(F)P(=O)(O)OC1C(O)C(O)C(O)C(O)C1O)OCCCCCC (stereo not drawn), which IC50 [1] is on record?
The IC50 was 34 µM.

Which IC50 [1] does the source give for CCCCCCOCC(CCP(=O)(O)OC)OCCCCCC (stereo not drawn) here?
Its IC50 is 23 µM.

With O=C1C(O)C(O)C(O)C(O)C1O (racemic) as the molecule, how does the IC50 [1] read?
Its IC50 is 3 µM.

Which IC50 [1] does the source give for O=P1(O)OC2C(O)C(O)C(O)C(O)C2O1 (stereo not drawn) here?
Its IC50 is 135000 µM.

Which IC50 [1] does the source give for CCCCCOCC(COP(=O)(O)OC)OCCCCC (stereo not drawn) here?
Its IC50 is 235 µM.

For CCCCCCOCC(COP(=O)(O)OC)OCCCCCC (stereo not drawn), which IC50 [1] is on record?
Its IC50 is 53 µM.

For O[C@H]1[C@@H](O)[C@@H](O)[C@@H](O)[C@@H](O)[C@@H]1O, which IC50 [1] is on record?
Its IC50 is 2000 µM.

From ChEMBL document CHEMBL1129377, “Synthesis, structure-activity relationships, and the effect of polyethylene glycol on inhibitors of phosphatidylinositol-specific phospholipase C from Bacillus cereus” (J Med Chem, 1996)
